In ChEMBL document CHEMBL4414601 (J Med Chem, 2019):
pEC50: −log10 of the molar value. ≈ marks a conversion by molar mass, not a printed value.

Legend:
Plasmodium falciparum = assay: Antiplasmodial activity against Plasmodium falciparum 3D7A erythrocytic stage assessed as reduction in [3H]hypoxanthine incorporation preincubated for 24 hrs followed by [3H]hypoxanthine addition and measured after 24 hrs by microbeta scintillation counting method; format: functional, organism-based
In short: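 Nine threefold serial dilutions from 5 μM top concentration. Incubated 24 h at 37 °C under 5% CO2/5% O2/90% N2, then 0.2 μCi [3H]-hypoxanthine per well for another 24 h. Cells harvested on glass fibre filters and counted. Data normalized to compound-free parasitized RBCs; IC50 fitted.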

[1] = Lipophilicity, LogD of compound by reverse phase HPLC analysis
[2] = Aqueous solubility of compound; settings: buffer
L929 = assay: Cytotoxicity against mouse L929 cells assessed as reduction in viability by dual luciferase reporter gene assay; format: ADME, cell-based
[3] = Permeability of compound by PAMPA

Structure (SMILES) | pEC50 (Plasmodium falciparum) | chromatographic logD [1] | solubility [2] | pEC50 (L929) | Papp [3]
Cc1csc(Nc2nccc(-c3sc(C4CCNCC4)nc3-c3ccc(F)cc3)n2)n1 | 5.41 | 2.99 | 40 µM (≈ 18.1 µg/mL) | 5.66 | 15 ×10⁻⁶ cm/s
Fc1ccc(-c2nc(C3CCNCC3)sc2-c2ccnc(N3CCC(CN4CCOCC4)CC3)n2)cc1 | < 5.30 | 3.75 | 355 µM (≈ 186 µg/mL) | 4.89 | 38 ×10⁻⁶ cm/s
Fc1ccc(-c2nc(C3CCNCC3)sc2-c2ccnc(Nc3ccccn3)n2)cc1 | 5.62 | 2.96 | 56 µM (≈ 24.2 µg/mL) | 5.21 | 33 ×10⁻⁶ cm/s
CN1CCN(c2ccc(Nc3nccc(-c4sc(N)nc4-c4ccc(F)cc4)n3)cc2)CC1 | < 5.30 | 3.61 | 8 µM (≈ 3.69 µg/mL) | 5.60 | 26 ×10⁻⁶ cm/s
CN(C)CCNc1nccc(-c2sc(C3CCNCC3)nc2-c2ccc(F)cc2)n1 | 5.51 | 1.07 | 244 µM (≈ 104 µg/mL) | 4.00 | 2.4 ×10⁻⁶ cm/s
COc1cc(Nc2nccc(-c3sc(C4CCNCC4)nc3-c3ccc(F)cc3)n2)cc(C)n1 | 6.42 | 3.36 | – | 5.92 | 19 ×10⁻⁶ cm/s
CN1CCC(Nc2nccc(-c3sc(C4CCNCC4)nc3-c3ccc(F)cc3)n2)C1 (stereo not given) | 5.57 | 1.14 | 402 µM (≈ 176 µg/mL) | 4.43 | 1.7 ×10⁻⁶ cm/s
Cc1nccc(Nc2nccc(-c3sc(C4CCNCC4)nc3-c3ccc(F)cc3)n2)n1 | 6.09 | 2.43 | 47 µM (≈ 21 µg/mL) | 5.60 | 18 ×10⁻⁶ cm/s
CCOc1nccc(Nc2nccc(-c3sc(C4CCNCC4)nc3-c3ccc(F)cc3)n2)n1 | 6.22 | 3.21 | 35 µM (≈ 16.7 µg/mL) | 5.68 | 17 ×10⁻⁶ cm/s
Fc1ccc(-c2nc(C3CCNCC3)sc2-c2ccnc(Nc3ccn(C4CCNCC4)n3)n2)cc1 | 5.48 | 1.29 | 131 µM (≈ 66.1 µg/mL) | 4.00 | 3 ×10⁻⁶ cm/s
Fc1ccc(-c2nc(C3CCNCC3)oc2-c2ccnc(Nc3ccncn3)n2)cc1 | < 5.30 | 1.79 | 226 µM (≈ 94.3 µg/mL) | 4.67 | 19 ×10⁻⁶ cm/s
Oc1cc(Nc2nccc(-c3sc(C4CCNCC4)nc3-c3ccc(F)cc3)n2)ccn1 | 5.46 | 1.64 | – | 4.00 | 2 ×10⁻⁶ cm/s
Nc1nccc(-c2sc(C3CCNCC3)nc2-c2ccc(F)cc2)n1 | 5.66 | 1.5 | 467 µM (≈ 166 µg/mL) | 4.26 | 13 ×10⁻⁶ cm/s
Fc1ccc(-c2nc(C3CCNCC3)sc2-c2ccnc(NCCN3CCOCC3)n2)cc1 | < 5.30 | 2.02 | 408 µM (≈ 191 µg/mL) | – | 17 ×10⁻⁶ cm/s
OCCNc1nccc(-c2sc(C3CCNCC3)nc2-c2ccc(F)cc2)n1 | 5.39 | 1.52 | 351 µM (≈ 140 µg/mL) | 4.21 | 1 ×10⁻⁶ cm/s
CN1CCN(CCNc2nccc(-c3sc(C4CCNCC4)nc3-c3ccc(F)cc3)n2)CC1 | < 5.30 | 1.34 | 238 µM (≈ 115 µg/mL) | 4.00 | 1 ×10⁻⁶ cm/s
Cc1cc(Nc2nccc(-c3sc(C4CCNCC4)nc3-c3ccc(F)cc3)n2)nn1C | < 5.30 | 2.52 | 146 µM (≈ 65.6 µg/mL) | 5.29 | 20 ×10⁻⁶ cm/s
c1cc(Nc2nccc(-c3sc(C4CCNCC4)nc3C3CC3)n2)ncn1 | 5.46 | 1.71 | 139 µM (≈ 52.7 µg/mL) | 4.36 | 18 ×10⁻⁶ cm/s

Structure (SMILES) | pEC50 (Plasmodium falciparum) | chromatographic logD [1] | solubility [2] | pEC50 (L929) | Papp [3]
Cc1nnc(Nc2nccc(-c3sc(C4CCNCC4)nc3-c3ccc(F)cc3)n2)s1 | 5.35 | 2.02 | 74 µM (≈ 33.6 µg/mL) | 5.36 | 8 ×10⁻⁶ cm/s
CCc1cc(Nc2nccc(-c3sc(C4CCNCC4)nc3-c3ccc(F)cc3)n2)nc(C)c1F | 5.54 | 4.92 | 17 µM (≈ 8.37 µg/mL) | 5.37 | –
Cc1nc(Nc2nccc(-c3sc(C4CCNCC4)nc3-c3ccc(F)cc3)n2)cc(C2CCC2)c1F | < 5.30 | 5.52 | 7 µM (≈ 3.63 µg/mL) | 4.73 | –
Nc1nc(-c2ccc(F)cc2)c(-c2ccnc(Nc3ccc(N4CCOCC4)cc3)n2)s1 | – | 4.61 | 26 µM (≈ 11.7 µg/mL) | 4.71 | 3 ×10⁻⁶ cm/s
CCOC(=O)N1CCC(c2nc(-c3ccc(F)cc3)c(-c3ccnc(Nc4ccc(N5CCN(C)CC5)cc4)n3)s2)CC1 | < 5.30 | 6.66 | 23 µM (≈ 13.8 µg/mL) | 5.19 | 41 ×10⁻⁶ cm/s
CCCS(=O)(=O)Nc1nc(-c2ccc(F)cc2)c(-c2ccnc(Nc3ccc(N4CCNCC4)cc3)n2)s1 | 5.31 | 2.5 | – | 4.00 | –
Fc1ccc(-c2nc(C3CCNCC3)sc2-c2ccnc(NCC3CCCO3)n2)cc1 (stereo not given) | < 5.30 | 2.77 | 299 µM (≈ 131 µg/mL) | 4.77 | 32 ×10⁻⁶ cm/s
O=C(Nc1nc(-c2ccc(F)cc2)c(-c2ccnc(Nc3ccc(N4CCNCC4)cc3)n2)s1)C1CC1 | < 5.30 | 2.53 | – | 4.59 | 2 ×10⁻⁶ cm/s
Cc1nc(Nc2nccc(-c3sc(C4CCNCC4)nc3-c3ccc(F)cc3)n2)ccc1F | < 5.30 | 3.96 | 16 µM (≈ 7.43 µg/mL) | 5.28 | 30 ×10⁻⁶ cm/s
CN(C)C(CNc1nccc(-c2sc(C3CCNCC3)nc2-c2ccc(F)cc2)n1)C1CC1 (stereo not given) | 5.63 | 1.68 | 514 µM (≈ 240 µg/mL) | 4.92 | 3.4 ×10⁻⁶ cm/s
O[C@H]1CC[C@H](Nc2nccc(-c3sc(C4CCNCC4)nc3-c3ccc(F)cc3)n2)CC1 | < 5.30 | 2.12 | 287 µM (≈ 130 µg/mL) | 4.56 | 5.5 ×10⁻⁶ cm/s
O=S(=O)(Nc1nc(-c2ccc(F)cc2)c(-c2ccnc(Nc3ccc(N4CCNCC4)cc3)n2)s1)C1CCNCC1 | < 5.30 | 1.34 | – | 4.13 | 3 ×10⁻⁶ cm/s
Fc1ccc(-c2nc(C3CCNCC3)sc2-c2ccnc(N3CCC(N4CCC4)CC3)n2)cc1 | 5.37 | 1.63 | 114 µM (≈ 54.6 µg/mL) | 4.59 | 7.2 ×10⁻⁶ cm/s
Fc1ccc(-c2nc(C3CCNCC3)sc2-c2ccnc(N3CCC(N4CCOCC4)CC3)n2)cc1 | 5.63 | 2.83 | 251 µM (≈ 128 µg/mL) | 4.81 | 27 ×10⁻⁶ cm/s
Fc1ccc(-c2nc(C3CCNCC3)sc2-c2ccnc(NCCN3CCCC3)n2)cc1 | 5.50 | 1.13 | 297 µM (≈ 134 µg/mL) | 4.42 | 1 ×10⁻⁶ cm/s
Fc1ccc(-c2nc(C3CCNCC3)sc2-c2ccnc(N3CCCC3)n2)cc1 | < 5.30 | 3.71 | 374 µM (≈ 153 µg/mL) | 4.86 | 46 ×10⁻⁶ cm/s
OC1CCN(c2nccc(-c3sc(C4CCNCC4)nc3-c3ccc(F)cc3)n2)C1 (stereo not given) | < 5.30 | 1.92 | 273 µM (≈ 116 µg/mL) | 4.14 | 6.5 ×10⁻⁶ cm/s
COCCNc1nccc(-c2sc(C3CCNCC3)nc2-c2ccc(F)cc2)n1 | < 5.30 | 2.45 | 235 µM (≈ 97.2 µg/mL) | 4.47 | 30 ×10⁻⁶ cm/s
